L major viab: inhibitors of Leishmania major promastigote growth; hit rate 9% among 200,000; Leishmania major promastigotes, resazurin fluorescence viability; inhibition, % at 10 µM; in the data active = inhibition above about 50%;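 also: promastigotes grown with compound for 44 hours at 28 °C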
PMI activator: phosphomannose isomerase (human) activation. P34949. purified human PMI, coupled resazurin fluorescence, 20 min; active compounds read high; 1 = vehicle control, 0 substrate-free wells. activation factor at 20 µM. hit rate 0.005% among 190,000;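 active = activation factor of 2 or more at 20 µM, relative to plate controls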
Target sequence (P34949 whole entry, looked up): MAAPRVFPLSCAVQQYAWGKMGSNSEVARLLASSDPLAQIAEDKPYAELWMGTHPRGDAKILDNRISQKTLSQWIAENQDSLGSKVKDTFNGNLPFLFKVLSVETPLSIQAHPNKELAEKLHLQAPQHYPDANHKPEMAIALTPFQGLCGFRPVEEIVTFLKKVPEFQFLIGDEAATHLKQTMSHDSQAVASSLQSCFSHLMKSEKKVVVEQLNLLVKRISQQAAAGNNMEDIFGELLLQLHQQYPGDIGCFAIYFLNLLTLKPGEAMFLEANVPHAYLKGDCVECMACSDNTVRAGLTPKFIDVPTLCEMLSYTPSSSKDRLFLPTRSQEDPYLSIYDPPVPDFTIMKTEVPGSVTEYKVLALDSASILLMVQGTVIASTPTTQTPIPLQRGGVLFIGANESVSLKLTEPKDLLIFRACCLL
WT yeast gro inh: growth inhibition of WT yeast, mitochondrial fusion screen. mitochondrial fusion phenotypic screen, WT strain. hit rate 2.1% among 190,000. inhibition, % at 10 µM; in the data active = inhibition above about 58%; tested in S. cerevisiae
m-calpain inh: inhibitors of pig calpain II. hit rate 0.37% among 220,000. inhibition, % at 16 µM. AID 1236. purified calpain II, fluorogenic peptide substrate, 30 min;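 active = inhibition above about 50%, limit read from the data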
Rad51 HR inh: Rad51 (human) homologous recombination inhibition; hRad51 DNA strand exchange, fluorescence dequenching; hit rate 0.085% among 200,000; inhibition, % at 10 µM;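 active = inhibition above 40% at the single screening dose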
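material = hRad51 filaments on single-stranded DNA | timing = filaments 15 min 37 °C, then compound 30 min | signal = FRET fluorescence dequenching, excitation 485 nm, emission 520 nm | benchmarks = control wells and blank wells on each plate | evaluation = percent inhibition relative to plate controls and blanks | compound = 10 µM final, single point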
PMI act satM6P: PMI (human) activation, high substrate; P34949; coupled PMI enzyme assay, resazurin fluorescence, 20 min; active compounds read high; 1 = untreated enzyme, 0 = substrate-free blank; activation factor at 20 µM; hit rate 0.34% among 190,000;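 active = activation factor of 2 or more at 20 µM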
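test system = human PMI in coupled enzyme assay | medium = HEPES-buffered pH 7.4 with magnesium and detergent | also added = 1.0 mM mannose-6-phosphate substrate with 0.22 mM NADP+ | compound = 20 µM single dose | times = 20 min incubation at room temperature | measured by = resorufin fluorescence (Ex 544/Em 590 nm) from resazurin via diaphorase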
Hits are given with their value; . = inactive; / = not tested or not shown. Rows were chosen to be rich in hits. Some 9.8% of all compounds tested hit in one or more screens of this group.

SMILES	L major viab	PMI activator	WT yeast gro inh	m-calpain inh	Rad51 HR inh	PMI act satM6P
c1ccc2c(CNC3CCCCC3)c[nH]c2c1	.	.	.	.	.	.
CNC(C)Cc1ccccc1Sc1ccc(O)cc1 (stereo not given)	100	.	.	.	.	.
COc1cccc(C(=O)C2CCCN(Cc3cccc(C)n3)C2)c1 (stereo not given)	.	.	/	.	.	.
CN(C)c1ccc(/C=C/c2cc[n+](C)c3ccccc23)cc1	100	.	78	.	.	.
CCOP(=O)(Cc1cc(C(=O)CC)c(C)o1)OCC	/	/	/	.	.	/
CC(=NCCC1=CCCCC1)c1c(O)n(-c2ccccc2)c(=O)[nH]c1=O	/	/	/	.	.	/
COP(=O)(NC(=O)C(Cl)(Cl)Cl)OC	/	/	/	.	.	/
O=C1NC(=O)C2(Cc3ccccc3N3CCCC32)C(=O)N1c1ccc(Cl)cc1 (stereo not given)	.	.	.	.	.	.
CC[C@H]1CN(C)CCc2c([nH]c3ccccc23)C(=O)C[C@@H]1/C(=C\OC)C(=O)OC	/	/	/	/	.	/
O=C1NC(=O)[C@]2(Cc3ccccc3N3CCN(c4ccccc4)CC32)C(=O)N1Cc1ccccc1 (stereo not given in full)	.	.	.	.	.	2.1
CCn1cc(CN2CCCC(C(=O)c3cccc(OC)c3)C2)c(C)n1 (stereo not given)	78	.	.	.	.	.
CSc1ncc(CN2CCCC(C(=O)c3ccccc3SC)C2)cn1 (stereo not given)	/	/	/	.	.	/
O=C1NS(=O)c2cc([N+](=O)[O-])cc([N+](=O)[O-])c21 (stereo not given)	.	.	.	.	.	2
COC(=O)[C@@]1(C#N)[C@@H]2C=CC(C(C)=O)=CN2[C@@H](C(N)=O)[C@@H]1c1ccc(F)cc1	/	/	/	.	.	/
CC(=O)N(C1=NCCCS1)c1ccc(Cl)cc1	96	.	.	.	.	.
c1ccc(CCNCc2ccccc2)cc1	.	.	.	.	.	.
CSc1nnc(C2CCNCC2)n1C	.	.	65	.	.	.
COc1cc2c(cc1OC)C(C(=O)NC(C)C)C1CCCCN1C2=O (stereo not given)	/	/	/	.	/	/
Clc1ccc(OCC#CCN2CCOCC2)cc1	.	.	.	.	.	.
Cn1c(O)c(C=NC2CCCCCC2)c(=O)[nH]c1=S	.	.	.	.	.	.
CC(=O)Nc1ccccc1C(=O)OCc1ccccc1F	.	.	.	.	.	.
CCCCCCOc1ccc(CN2CCN(CC)CC2)cc1	97	.	.	.	.	.
Cc1ccc(S(=O)(=O)N(c2cc(Cl)c(O)c(Cl)c2)P(=O)(OC(C)C)OC(C)C)cc1	.	.	.	.	.	.
CN(C(=O)Oc1ccc(C(C)(C)C)cc1)c1ccccc1	.	.	.	.	.	.
COc1cccc(C(=O)C2CCCN(Cc3ccc4nsnc4c3)C2)c1 (stereo not given)	87	.	.	.	/	.
SMILES	L major viab	PMI activator	WT yeast gro inh	m-calpain inh	Rad51 HR inh	PMI act satM6P
Clc1ccc(COC(Cn2ccnc2)c2ccc(Cl)cc2Cl)c(Cl)c1 (stereo not given)	99	.	.	58	.	.
COc1ccc(CCNCc2ccc(F)cc2)cc1OC	50	.	.	.	.	.
O=c1c2ccccc2nc(Cc2cccc([N+](=O)[O-])c2)n1-c1ccc(O)cc1	/	/	/	.	.	/
CCCCn1c(NC(=O)c2ccco2)c(C(=O)OCC)c2nc3ccccc3nc21	76	.	.	.	.	.
Cc1ccc(C(=O)O)cc1N=Nc1c(O)[nH]c(=O)[nH]c1=O	.	.	.	.	.	.
CCOc1ccc2nc(N=Nc3c(O)[nH]c(=S)[nH]c3=O)sc2c1	.	.	.	.	.	.
Cc1ccc(N2CCN(CCc3ccccc3)CC2)cc1	84	.	.	.	.	.
COc1cccc(C2(O)CCN(Cc3ccncc3)CC2)c1	92	/	.	.	.	/
CCn1ccnc1CN1CCCC(C(=O)c2ccc(SC)cc2)C1 (stereo not given)	.	.	.	.	/	.

High-throughput results (PubChem)
